Experiments:
Escherichia coli [1] = experiment: Ability to inhibit the peptide bond formation by puromycin reaction in Escherichia coli was determined; assay type: functional; details: read-out: ED50 (the source's name)
Escherichia coli [2] = experiment: Ability to inhibit the phenylalanine synthesis in Escherichia coli was determined; assay type: functional; details: read-out: ED50 (the source's name)
How it was run: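 Poly(U)-directed [³H]Phe polymerization with E. coli MRE600 ribosomes ([…]) and S-100. The reaction was started with 30 μM [³H]Phe and run 30 min at 37 °C. TCA-insoluble counts were taken on glass-fiber filters. Averages of three experiments.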

Escherichia coli [3] = experiment: Ability to inhibit the peptide bond formation by fragment reaction in Escherichia coli was determined; assay type: functional; details: read-out: ED50 (the source's name)
How it was run: (§1)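 Fragment reaction: ribosomes (1 mg/mL, from E. coli MRE600 or S. cerevisiae Y166) in 150 μL of 33 mM Tris-HCl pH 7.4, 270 mM KCl, 13 mM Mg acetate, with 2 mM puromycin, 1 pmol N-acetyl-[³H]Leu-ACCAC(U) donor (ribonuclease T1 fragment of N-acetyl-[³H]Leu-tRNA), 33% methanol and test drug; no mRNA or small subunit. Values are averages of three experiments.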

L1210 = experiment: Ability to inhibit the colony formation of leukemia L1210 cells in agar medium (0.3%) was determined; assay type: functional; details: Mus musculus, read-out: ID50 (the source's name)
Saccharomyces cerevisiae [4] = experiment: Ability to inhibit the peptide bond formation by fragment reaction in Saccharomyces cerevisiae was determined; assay type: functional; details: read-out: ED50 (the source's name); how it was run: as §1
Saccharomyces cerevisiae [5] = experiment: Ability to inhibit the phenylalanine synthesis in Saccharomyces cerevisiae was determined; assay type: functional; details: read-out: ED50 (the source's name)
How it was run: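 Yeast (S. cerevisiae Y166) ribosomes and S-100 in the same poly(U)/[³H]Phe mix as the E. coli assay, with 20 mM creatine phosphate and 50 μg/mL creatine phosphokinase as the energy system. Incubation was 30 min at 30 °C. Cold 10% TCA precipitate was filter-counted. Averages of three experiments.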

[6] = Ability to inhibit the bacterial growth of Escherichia coli (MRE600) by 50% was determined.; assay type: functional; design: reference not given here
[7] = (§2) Effect of butanol on inhibition of the fragment reaction in the presence of 10 uM of compound was determined; assay type: functional; details: in the assay text read “100 uM” for “10 uM”
How it was run: (§3)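 Solvent comparison: the fragment reaction (ribosomes with puromycin acceptor and N-acetyl-[³H]Leu-ACCAC(U) donor, in Tris-HCl pH 7.4/KCl/Mg acetate buffer) was run with methanol, ethanol, 2-propanol or butanol as the required organic solvent. Read-out is percent inhibition at the fixed drug level given in each line; series A and B are separate experiments.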

[8] = (§4) Effect of 2-propanol on inhibition of the fragment reaction in the presence of 10 uM of compound was determined; assay type: functional; details: in the assay text read “100 uM” for “10 uM”; how it was run: as §3
[9] = (§5) Effect of ethanol on inhibition of the fragment reaction in the presence of 10 uM of compound was determined; assay type: functional; details: in the assay text read “100 uM” for “10 uM”; how it was run: as §3
[10] = (§6) Effect of methanol on inhibition of the fragment reaction in the presence of 10 uM of compound was determined; assay type: functional; details: in the assay text read “100 uM” for “10 uM”; how it was run: as §3
[11] = system: Saccharolobus solfataricus; experiment: Ability to inhibit the phenylalanine synthesis in Sulfolobus solfataricus was determined; assay type: functional; details: read-out: ED50 (the source's name)
[12] = Effect of ethanol on inhibition of the fragment reaction in the presence of 200 uM of compound was determined
[13] = Effect of methanol on inhibition of the fragment reaction in the presence of 200 uM of compound was determined
[14] = Effect of 2-propanol on inhibition of the fragment reaction in the presence of 200 uM of compound was determined
[15] = Ability to inhibit the growth of Escherichia coli (MRE600) by 50% was determined. Activity represent the ratio of ED50 of sparsomycin to the ED50 of the compound; assay type: functional
How it was run: (§7)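 Liquid culture: E. coli MRE600 was grown in LB plus 0.2% glucose to A560 0.1, then 1-mL aliquots were incubated with drug 4 h at 37 °C. Growth was stopped with 0.1% sodium azide and A550 read; drug-free medium counts as 100%. ED50 (μM) is the dose giving 50% growth; the value reported is sparsomycin ED50/analogue ED50.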

[16] = Ability to inhibit the bacterial growth of Escherichia coli (MRE600) by 50% was determined Activity represent the ratio of ED50 of sparsomycin to the ED50 of the compound; assay type: functional; how it was run: as §7
[17] = as §4; how it was run: as §3
[18] = as §2; how it was run: as §3
[19] = as §5; how it was run: as §3
[20] = as §6; how it was run: as §3
[21] = Effect of 2-propanol on inhibition of the fragment reaction in the presence of 10 uM of compound was determined from Expt-A; how it was run: as §3
[22] = Effect of 2-propanol on inhibition of the fragment reaction in the presence of 20 uM of compound was determined from Expt-B; how it was run: as §3
[23] = Effect of butanol on inhibition of the fragment reaction in the presence of 10 uM of compound was determined from Expt-A; how it was run: as §3
[24] = Effect of ethanol on inhibition of the fragment reaction in the presence of 10 uM of compound was determined from Expt-A; how it was run: as §3
[25] = Effect of ethanol on inhibition of the fragment reaction in the presence of 20 uM of compound was determined from Expt-B; how it was run: as §3
[26] = Effect of methanol on inhibition of the fragment reaction in the presence of 10 uM of compound was determined from Expt-A; how it was run: as §3
[27] = Effect of methanol on inhibition of the fragment reaction in the presence of 20 uM of compound was determined from Expt-B; how it was run: as §3

Work on `CSC[S@@+]([O-])C[C@@H](CO)NC(=O)/C=C/c1c(C)[nH]c(=O)[nH]c1=O` (racemic) yielded an EC50 (Escherichia coli [1]) of 100 µM, an EC50 (Escherichia coli [2]) of 2000 µM and an EC50 (Escherichia coli [3]) of 1000 µM. For the same molecule, the IC50 (L1210) was 300 µM, the EC50 (Saccharomyces cerevisiae [4]) was 1000 µM and the EC50 (Saccharomyces cerevisiae [5]) was 2000 µM. It also gave a Ratio [6] of 0.01.

`CCCCCCCCCC[S+]([O-])CC(CO)NC(=O)/C=C/c1c(C)nc(O)nc1O` (stereo not drawn) gave an inhibition [7] of 15%, an inhibition [8] of 12% and an inhibition [9] of 35%. It also gave an inhibition [10] of 44%, an EC50 (Escherichia coli [1]) of 0.08 µM and an EC50 (Escherichia coli [2]) of 1.8 µM. The EC50 (Escherichia coli [3]) was 5000 µM, the IC50 (L1210) was 0.14 µM and the EC50 [11] was 30 µM. The EC50 (Saccharomyces cerevisiae [4]) was 700 µM, the EC50 (Saccharomyces cerevisiae [5]) was 0.2 µM and the Ratio [6] was 3.6.

`CCCCCCCCSC[S+]([O-])CC(CO)NC(=O)/C=C/c1c(C)nc(O)nc1O` (stereo not drawn) showed an EC50 (Escherichia coli [1]) of 0.25 µM, an EC50 (Escherichia coli [2]) of 1.6 µM and an EC50 (Escherichia coli [3]) of 60 µM. For the same molecule, the IC50 (L1210) was 0.1 µM, the EC50 (Saccharomyces cerevisiae [4]) was 300 µM and the EC50 (Saccharomyces cerevisiae [5]) was 1.3 µM. It also gave a Ratio [6] of 2.5, an Inhibition [12] of 30% and an Inhibition [13] of 42%. The Inhibition [14] was 6%.

Molecule `CSCSC[C@H](CO)NC(=O)/C=C/c1c(C)nc(O)nc1O` has an EC50 (Escherichia coli [1]) of 7 µM, an EC50 (Escherichia coli [2]) of 2000 µM and an EC50 (Escherichia coli [3]) of 550 µM. It also gave an IC50 (L1210) of 12.8 µM, an EC50 (Saccharomyces cerevisiae [4]) of 150 µM and an EC50 (Saccharomyces cerevisiae [5]) of 2000 µM. The Ratio [15] was 1.8.

In the case of `CSC[S@@+]([O-])C[C@H](CO)NC(=O)/C=C/c1c(C)[nH]c(=O)[nH]c1=O`, the EC50 (Escherichia coli [1]) is reported as 13 µM, the EC50 (Escherichia coli [2]) is reported as 2000 µM and the EC50 (Escherichia coli [3]) is reported as 700 µM. It also gave an IC50 (L1210) of 5.8 µM, an EC50 (Saccharomyces cerevisiae [4]) of 65 µM and an EC50 (Saccharomyces cerevisiae [5]) of 2000 µM. For the same molecule, the Ratio [6] was 0.92.

For `Cc1nc(O)nc(O)c1/C=C/C(=O)NC(CO)CSC[S+](C)[O-]` (stereo not drawn), the EC50 (Escherichia coli [1]) was 160 µM, the EC50 (Escherichia coli [2]) was 2000 µM and the EC50 (Escherichia coli [3]) was 750 µM. For the same molecule, the IC50 (L1210) was 180 µM, the EC50 (Saccharomyces cerevisiae [4]) was 350 µM and the EC50 (Saccharomyces cerevisiae [5]) was 2000 µM. For the same molecule, the Ratio [16] was 0.4.

`CSC[S+]([O-])CC(CO)NC(=O)/C=C\c1cnc(O)nc1O` (stereo not drawn) gave a Ratio [6] of 0.47.

With `Cc1nc(O)nc(O)c1/C=C/C(=O)N[C@@H](CO)C[S@@+]([O-])CCl` the EC50 (Escherichia coli [1]) was 0.65 µM, the EC50 (Escherichia coli [2]) was 450 µM and the EC50 (Escherichia coli [3]) was 7.6 µM. For the same molecule, the IC50 (L1210) was 0.29 µM, the EC50 [11] was 5000 µM and the EC50 (Saccharomyces cerevisiae [4]) was 17 µM. For the same molecule, the EC50 (Saccharomyces cerevisiae [5]) was 220 µM and the Ratio [6] was 0.55.

Molecule `Cc1nc(O)nc(O)c1/C=C/C(=O)N[C@@H](CO)C[S@+]([O-])CCl` has an EC50 (Escherichia coli [1]) of 5000 µM, an EC50 (Escherichia coli [2]) of 2000 µM and an EC50 (Escherichia coli [3]) of 5000 µM. The IC50 (L1210) was 30 µM, the EC50 [11] was 5000 µM and the EC50 (Saccharomyces cerevisiae [4]) was 5000 µM. It also gave an EC50 (Saccharomyces cerevisiae [5]) of 2500 µM and a Ratio [6] of 0.01.

`Cc1nc(O)nc(O)c1/C=C/C(=O)NC(CO)C[S+]([O-])CSCc1ccccc1` (stereo not drawn) showed an Inhibition [17] of 20%, an Inhibition [18] of 54% and an Inhibition [19] of 29%. The Inhibition [20] was 25%, the EC50 (Escherichia coli [1]) was 0.13 µM and the EC50 (Escherichia coli [2]) was 0.6 µM. The EC50 (Escherichia coli [3]) was 7.6 µM, the IC50 (L1210) was 0.11 µM and the EC50 [11] was 60 µM. The EC50 (Saccharomyces cerevisiae [4]) was 2.6 µM, the EC50 (Saccharomyces cerevisiae [5]) was 0.6 µM and the Ratio [6] was 1.

With `CSC[S@+]([O-])C[C@@H](CO)NC(=O)/C=C/c1c(C)nc(O)nc1O` the EC50 (Escherichia coli [1]) was 40 µM, the EC50 (Escherichia coli [2]) was 2000 µM and the EC50 (Escherichia coli [3]) was 1000 µM. For the same molecule, the IC50 (L1210) was 300 µM, the EC50 (Saccharomyces cerevisiae [4]) was 650 µM and the EC50 (Saccharomyces cerevisiae [5]) was 2000 µM. The Ratio [6] was 0.32.

With `CSC[S+]([O-])CC(CO)NC(=O)/C=C/c1cnc(O)nc1O` (stereo not drawn) the EC50 (Escherichia coli [1]) was 50 µM, the EC50 (Escherichia coli [2]) was 600 µM and the EC50 (Escherichia coli [3]) was 30 µM. The IC50 (L1210) was 12.7 µM, the EC50 (Saccharomyces cerevisiae [4]) was 50 µM and the EC50 (Saccharomyces cerevisiae [5]) was 1000 µM. It also gave a Ratio [6] of 0.27.

`CSC[S@+]([O-])C[C@H](CO)NC(=O)/C=C/c1c(C)[nH]c(=O)[nH]c1=O` gave an Inhibition [21] of 64%, an Inhibition [22] of 76% and an Inhibition [23] of 86%. For the same molecule, the Inhibition [24] was 91%, the Inhibition [25] was 92% and the Inhibition [26] was 57%. For the same molecule, the Inhibition [27] was 64%, the EC50 (Escherichia coli [1]) was 0.1 µM and the EC50 (Escherichia coli [2]) was 8.5 µM. The EC50 (Escherichia coli [3]) was 3.2 µM, the IC50 (L1210) was 0.4 µM and the EC50 [11] was 900 µM. For the same molecule, the EC50 (Saccharomyces cerevisiae [4]) was 2.8 µM, the EC50 (Saccharomyces cerevisiae [5]) was 5.2 µM and the Ratio [6] was 1.

For `CSCSC[C@@H](CO)NC(=O)/C=C/c1c(C)nc(O)nc1O`, the EC50 (Escherichia coli [1]) was 1000 µM, the EC50 (Escherichia coli [2]) was 2000 µM and the EC50 (Escherichia coli [3]) was 1000 µM. For the same molecule, the IC50 (L1210) was 300 µM, the EC50 (Saccharomyces cerevisiae [4]) was 550 µM and the EC50 (Saccharomyces cerevisiae [5]) was 2000 µM. It also gave a Ratio [6] of 0.01.

For `CCC[S+]([O-])CC(CO)NC(=O)/C=C/c1c(C)nc(O)nc1O` (stereo not drawn), the EC50 (Escherichia coli [1]) was 0.23 µM, the EC50 (Escherichia coli [2]) was 140 µM and the EC50 (Escherichia coli [3]) was 4.5 µM. For the same molecule, the IC50 (L1210) was 0.75 µM, the EC50 [11] was 1000 µM and the EC50 (Saccharomyces cerevisiae [4]) was 6.2 µM. For the same molecule, the EC50 (Saccharomyces cerevisiae [5]) was 42 µM and the Ratio [6] was 0.3.

Reference: ChEMBL document CHEMBL1123672, “Structure-activity relationships of sparsomycin and its analogues. Inhibition of peptide bond formation in cell-free systems and of L1210 and bacterial cell growth” (J Med Chem, 1987)
